ChEMBL document CHEMBL3286357, “Design, synthesis and pharmacological evaluation of novel substituted quinoline-2-carboxamide derivatives as human dihydroorotate dehydrogenase (hDHODH) inhibitors and anticancer agents” (Eur J Med Chem, 2014)

Columns and labels:
A-375 [1] = test: Antiproliferative activity against human A375 cells at 33.33 ug/ml for 24 hrs by MTT assay; format: functional; details: A-375, 24 h
Summary of the method: (§1)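 HEP-3B or A-375 cells were grown in DMEM with 10% FBS, 5% HBSS, penicillin, streptomycin and amphotericin B at 37 C and 5% CO2. Cells were seeded at 2 × 10^4 per well and preincubated for 24 h. They were then exposed to ten 1:3 serial dilutions from a top concentration of 100, made from 2% DMSO stocks. MTT was added for 3 h, formazan was dissolved in DMSO, and A550 was read. Wells were run in triplicate across three independent experiments. IC50 came from dose-response curves.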

[2] = Antiproliferative activity against human Hep3B cells at 0.14 ug/ml for 24 hrs by MTT assay; format: functional, Hep 3B2; summary of the method: as §1
[3] = Antiproliferative activity against human Hep3B cells at 1.23 ug/ml for 24 hrs by MTT assay; format: functional, Hep 3B2; summary of the method: as §1
[4] = Antiproliferative activity against human Hep3B cells at 11.11 ug/ml for 24 hrs by MTT assay; format: functional, Hep 3B2; summary of the method: as §1
A-375 [5] = test: Antiproliferative activity against human A375 cells at 0.01 ug/ml for 24 hrs by MTT assay; format: functional; details: A-375, 24 h; summary of the method: as §1
[6] = target: Dihydroorotate dehydrogenase (quinone), mitochondrial (Homo sapiens, UniProt Q02127); test: Inhibition of recombinant human DHODH activity after 20 mins by DCIP dye based colorimetric analysis in presence of 1 mM L-dihydroorotate and 0.1 mM CqD
Chain of Dihydroorotate dehydrogenase (quinone), mitochondrial (Q02127 whole entry): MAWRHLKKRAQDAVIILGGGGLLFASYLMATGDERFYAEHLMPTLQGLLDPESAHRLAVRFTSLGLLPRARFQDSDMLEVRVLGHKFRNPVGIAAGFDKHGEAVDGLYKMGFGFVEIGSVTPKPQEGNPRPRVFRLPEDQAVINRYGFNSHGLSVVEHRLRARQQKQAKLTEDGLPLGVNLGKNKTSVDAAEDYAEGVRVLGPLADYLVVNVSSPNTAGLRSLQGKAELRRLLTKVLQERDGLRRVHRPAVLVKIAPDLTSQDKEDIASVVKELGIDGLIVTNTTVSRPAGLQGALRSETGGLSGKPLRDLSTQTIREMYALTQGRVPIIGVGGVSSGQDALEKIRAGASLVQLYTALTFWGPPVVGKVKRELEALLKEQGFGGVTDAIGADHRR

A-375 [7] = test: Antiproliferative activity against human A375 cells at 0.14 ug/ml for 24 hrs by MTT assay; format: functional; details: A-375, 24 h; summary of the method: as §1
HEP-3B (human hepatoma) = test: Antiproliferative activity against human Hep3B cells for 24 hrs by MTT assay
[8] = Antiproliferative activity against human Hep3B cells at 0.05 ug/ml for 24 hrs by MTT assay; format: functional, Hep 3B2; summary of the method: as §1
[9] = Antiproliferative activity against human Hep3B cells at 0.01 ug/ml for 24 hrs by MTT assay; format: functional, Hep 3B2; summary of the method: as §1
[10] = Antiproliferative activity against human Hep3B cells at 33.33 ug/ml for 24 hrs by MTT assay; format: functional, Hep 3B2; summary of the method: as §1
[11] = Antiproliferative activity against human Hep3B cells at 0.02 ug/ml for 24 hrs by MTT assay; format: functional, Hep 3B2; summary of the method: as §1
[12] = Retention time of compound by HPLC analysis; format: physicochemical
A-375 [13] = test: Antiproliferative activity against human A375 cells at 100 ug/ml for 24 hrs by MTT assay; format: functional; details: A-375, 24 h; summary of the method: as §1
A-375 [14] = test: Antiproliferative activity against human A375 cells at 0.02 ug/ml for 24 hrs by MTT assay; format: functional; details: A-375, 24 h; summary of the method: as §1
[15] = Antiproliferative activity against human Hep3B cells at 3.7 ug/ml for 24 hrs by MTT assay; format: functional, Hep 3B2; summary of the method: as §1
A-375 (human melanoma) = test: Antiproliferative activity against human A375 cells for 24 hrs by MTT assay; details: A-375, 24 h
[16] = Antiproliferative activity against human Hep3B cells at 100 ug/ml for 24 hrs by MTT assay; format: functional, Hep 3B2; summary of the method: as §1
[17] = Antiproliferative activity against human Hep3B cells at 0.41 ug/ml for 24 hrs by MTT assay; format: functional, Hep 3B2; summary of the method: as §1
A-375 [18] = test: Antiproliferative activity against human A375 cells at 0.05 ug/ml for 24 hrs by MTT assay; format: functional; details: A-375, 24 h; summary of the method: as §1
A-375 [19] = test: Antiproliferative activity against human A375 cells at 11.11 ug/ml for 24 hrs by MTT assay; format: functional; details: A-375, 24 h; summary of the method: as §1
A-375 [20] = test: Antiproliferative activity against human A375 cells at 0.41 ug/ml for 24 hrs by MTT assay; format: functional; details: A-375, 24 h; summary of the method: as §1
A-375 [21] = test: Antiproliferative activity against human A375 cells at 1.23 ug/ml for 24 hrs by MTT assay; format: functional; details: A-375, 24 h; summary of the method: as §1
A-375 [22] = test: Antiproliferative activity against human A375 cells at 3.7 ug/ml for 24 hrs by MTT assay; format: functional; details: A-375, 24 h; summary of the method: as §1

| IC50 [6] [µM] | IC50 (HEP-3B (human hepatoma)) [µM] | Retention_time [12] [min] | IC50 (A-375 (human melanoma)) [µM] | Compound | inhibition at 33.33 µg/mL (A-375 [1]) [%] | inhibition at 0.14 µg/mL [2] [%] | inhibition at 1.23 µg/mL [3] [%] | inhibition at 11.11 µg/mL [4] [%] | inhibition at 0.01 µg/mL (A-375 [5]) [%] | inhibition at 0.14 µg/mL (A-375 [7]) [%] | inhibition at 0.05 µg/mL [8] [%] | inhibition at 0.01 µg/mL [9] [%] | inhibition at 33.33 µg/mL [10] [%] | inhibition at 0.02 µg/mL [11] [%] | inhibition at 100 µg/mL (A-375 [13]) [%] | inhibition at 0.02 µg/mL (A-375 [14]) [%] | inhibition at 3.7 µg/mL [15] [%] | inhibition at 100 µg/mL [16] [%] | inhibition at 0.41 µg/mL [17] [%] | inhibition at 0.05 µg/mL (A-375 [18]) [%] | further results |
| --- | --- | --- | --- | --- | --- | --- | --- | --- | --- | --- | --- | --- | --- | --- | --- | --- | --- | --- | --- | --- | --- |
| 3.21 | 8.13 | 6.3 | 15.8 | CCc1ccc2nc(C(=O)Nc3c(F)cc(-c4cccc(F)c4)cc3F)c(C)c(O)c2c1 | 28.4 | 11.2 | 23.5 | 46.3 | -0.35 | 1.57 | 5.62 | 0.74 | 56.3 | 2.05 | 47.2 | -0.12 | 31.2 | 63.2 | 16.2 | 0.68 | inhibition at 11.11 µg/mL (A-375 [19]): 26.4%; inhibition at 0.41 µg/mL (A-375 [20]): 3.56%; inhibition at 1.23 µg/mL (A-375 [21]): 12.2%; inhibition at 3.7 µg/mL (A-375 [22]): 17.9% |
| 1.09 | > 100 | 7.4 | 9.43 | COc1ccc2nc(C(=O)Nc3ccc(-c4ccccc4)cc3)c(C)c(C(=O)O)c2c1 | 58.3 | 2.01 | 11.2 | 28.3 | 0.35 | 3.65 | 0.65 | -0.12 | 33.6 | 0.05 | 70.2 | 0.68 | 19.4 | 72.5 | 5.31 | 1.26 | inhibition at 11.11 µg/mL (A-375 [19]): 47.9%; inhibition at 0.41 µg/mL (A-375 [20]): 11.3%; inhibition at 1.23 µg/mL (A-375 [21]): 21.3%; inhibition at 3.7 µg/mL (A-375 [22]): 33.6% |
| 2.28 | 50.6 | 6.4 | 18.1 | COc1ccc2nc(C(=O)Nc3ccc(-c4ccccc4)cc3)c(C)c(O)c2c1 | 46.2 | 3.52 | 14.2 | 36.2 | 0.13 | 3.05 | 1.23 | 0.35 | 48.4 | 0.96 | 66.9 | 0.56 | 23.5 | 79.3 | 7.58 | 1.98 | inhibition at 11.11 µg/mL (A-375 [19]): 36.2%; inhibition at 0.41 µg/mL (A-375 [20]): 7.62%; inhibition at 1.23 µg/mL (A-375 [21]): 18.7%; inhibition at 3.7 µg/mL (A-375 [22]): 27.2% |

The remaining lines, values behind:

| Compound | IC50 [6] [µM] | IC50 (HEP-3B (human hepatoma)) [µM] | Retention_time [12] [min] | IC50 (A-375 (human melanoma)) [µM] | inhibition at 33.33 µg/mL (A-375 [1]) [%] | inhibition at 0.14 µg/mL [2] [%] | inhibition at 1.23 µg/mL [3] [%] | inhibition at 11.11 µg/mL [4] [%] | inhibition at 0.01 µg/mL (A-375 [5]) [%] | inhibition at 0.14 µg/mL (A-375 [7]) [%] | inhibition at 0.05 µg/mL [8] [%] | inhibition at 0.01 µg/mL [9] [%] | inhibition at 33.33 µg/mL [10] [%] | inhibition at 0.02 µg/mL [11] [%] | inhibition at 100 µg/mL (A-375 [13]) [%] | inhibition at 0.02 µg/mL (A-375 [14]) [%] | inhibition at 3.7 µg/mL [15] [%] | inhibition at 100 µg/mL [16] [%] | inhibition at 0.41 µg/mL [17] [%] | inhibition at 0.05 µg/mL (A-375 [18]) [%] | further results |
| --- | --- | --- | --- | --- | --- | --- | --- | --- | --- | --- | --- | --- | --- | --- | --- | --- | --- | --- | --- | --- | --- |
| Cc1c(C(=O)Nc2c(F)cc(-c3cccc(F)c3)cc2F)nc2ccc(C(F)(F)F)cc2c1O | 6.09 | 12.6 | 7 | 29.9 | 61.3 | 2.65 | 15.3 | 36.2 | 0.16 | 9.37 | 1.35 | -0.33 | 45.2 | 0.06 | 95.2 | 1.28 | 31.2 | 68.4 | 9.38 | 3.47 | inhibition at 11.11 µg/mL (A-375 [19]): 46.3%; inhibition at 0.41 µg/mL (A-375 [20]): 16.5%; inhibition at 1.23 µg/mL (A-375 [21]): 21.2%; inhibition at 3.7 µg/mL (A-375 [22]): 34.3% |
| Cc1c(C(=O)Nc2c(F)cc(-c3cccc(F)c3)cc2F)nc2ccc(C(F)(F)F)cc2c1C(=O)O | 3.44 | 42.8 | 6.8 | 7.57 | 51 | 2.13 | 17.2 | 31.2 | 0.12 | 2.56 | 1.68 | 0.2 | 43.3 | 1.15 | 61.3 | 0.37 | 21.3 | 72.3 | 6.42 | 1.04 | inhibition at 11.11 µg/mL (A-375 [19]): 45.4%; inhibition at 0.41 µg/mL (A-375 [20]): 7.82%; inhibition at 1.23 µg/mL (A-375 [21]): 18.3%; inhibition at 3.7 µg/mL (A-375 [22]): 27.8% |
| CCOc1ccc2nc(C(=O)Nc3c(F)cc(-c4cccc(F)c4)cc3F)c(C)c(C(=O)O)c2c1 | 2.83 | 14.9 | 6.8 | 5.8 | 51.2 | 2.06 | 17.9 | 33.2 | 0.3 | 3.05 | 0.98 | -0.12 | 38.6 | 0.05 | 72.3 | 1.02 | 26.5 | 65.3 | 5.34 | 1.96 | inhibition at 11.11 µg/mL (A-375 [19]): 48.3%; inhibition at 0.41 µg/mL (A-375 [20]): 11.2%; inhibition at 1.23 µg/mL (A-375 [21]): 26.6%; inhibition at 3.7 µg/mL (A-375 [22]): 35.2% |
